Measured values published in BindingDB's records for doi:10.1016/j.ejmech.2011.01.042 (Ludwig-Maximilians-University Munich, 2011).
Where a name gives a salt, the structure may show the parent alone.

Experiments:
[1] = biological target: T1, Sodium- and chloride-dependent GABA transporter 3 (Mus musculus, UniProt P31650); test: Inhibition of mouse GAT3-mediated [3H]GABA uptake expressed in human HEK cells assessed as specific binding remaining at 1 mM
T1 sequence (P31650 whole entry): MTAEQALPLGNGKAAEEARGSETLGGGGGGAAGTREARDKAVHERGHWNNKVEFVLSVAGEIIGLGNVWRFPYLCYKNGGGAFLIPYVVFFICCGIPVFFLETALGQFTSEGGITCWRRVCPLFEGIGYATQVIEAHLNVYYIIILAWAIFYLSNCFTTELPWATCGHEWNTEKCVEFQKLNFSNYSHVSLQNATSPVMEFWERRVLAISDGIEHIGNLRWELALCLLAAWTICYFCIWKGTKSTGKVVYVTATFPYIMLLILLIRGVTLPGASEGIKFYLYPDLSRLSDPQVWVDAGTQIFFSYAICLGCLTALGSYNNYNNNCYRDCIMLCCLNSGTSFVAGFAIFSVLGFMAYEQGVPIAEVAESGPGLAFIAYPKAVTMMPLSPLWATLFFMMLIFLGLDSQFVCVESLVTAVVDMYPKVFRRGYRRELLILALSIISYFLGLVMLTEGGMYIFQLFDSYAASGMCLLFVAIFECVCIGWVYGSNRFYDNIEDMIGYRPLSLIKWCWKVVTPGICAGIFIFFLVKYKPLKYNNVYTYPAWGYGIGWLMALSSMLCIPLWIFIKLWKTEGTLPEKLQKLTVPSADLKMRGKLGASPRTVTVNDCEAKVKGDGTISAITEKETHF

[2] = biological target: T2, Sodium- and chloride-dependent GABA transporter 2 (Mus musculus, UniProt P31649); test: Inhibition of mouse GAT2-mediated [3H]GABA uptake expressed in human HEK cells
T2 sequence (P31649 whole entry): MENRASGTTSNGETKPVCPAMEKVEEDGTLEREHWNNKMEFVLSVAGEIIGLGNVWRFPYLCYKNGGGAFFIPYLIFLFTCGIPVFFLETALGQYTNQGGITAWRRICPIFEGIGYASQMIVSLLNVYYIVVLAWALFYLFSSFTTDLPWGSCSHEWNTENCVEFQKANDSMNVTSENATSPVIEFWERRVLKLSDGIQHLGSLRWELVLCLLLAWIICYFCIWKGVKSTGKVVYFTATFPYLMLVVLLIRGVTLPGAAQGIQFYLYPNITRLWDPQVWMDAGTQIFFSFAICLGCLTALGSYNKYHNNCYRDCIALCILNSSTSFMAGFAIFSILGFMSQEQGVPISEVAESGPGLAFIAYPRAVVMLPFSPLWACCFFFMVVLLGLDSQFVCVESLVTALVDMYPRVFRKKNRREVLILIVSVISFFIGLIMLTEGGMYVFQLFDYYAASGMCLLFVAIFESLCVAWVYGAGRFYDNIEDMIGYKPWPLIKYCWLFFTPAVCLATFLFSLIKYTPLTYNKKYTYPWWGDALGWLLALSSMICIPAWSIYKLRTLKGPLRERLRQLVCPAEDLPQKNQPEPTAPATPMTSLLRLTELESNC
Procedure, shortened: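 The value is pIC50, given as mean ± SEM of three independent experiments, each run in triplicate. Where only two experiments were run, uptake is reported rather than pIC50.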

IC50 [1] [µM]	Structure (SMILES)	IC50 [2] [µM]
776	O=C(O)CCCCCCn1ccnc1 [7-Imidazol-1-yl-heptanoic acid; hydrochloride]	
	Cc1ccsc1C(=CCCN(C)C1CCCc2o[nH]c(=O)c21)c1sccc1C (stereo not drawn) [4-((4,4-bis(3-methylthiophen-2-yl)but-3-enyl)(methyl)amino)-4,5,6,7-tetrahydrobenzo[d]isoxazol-3-ol]	22
	COc1ccc(C2(O)CCN(CCCn3c4ccccc4c4ccccc43)CC2)cc1 [1-(3-(9H-carbazol-9-yl)propyl)-4-(4-methoxyphenyl)piperidin-4-ol]	1.4
